Experiment [1] has as its target Sodium-dependent dopamine transporter (Rattus norvegicus, UniProt P23977). Briefly: Inhibitory activity against dopamine transporter (DAT) labeled with [3H]WIN-35428 in rat brain striatal membrane. It counts as cell membranes.
Experiment [2] concerns the target Sodium-dependent serotonin transporter (Rattus norvegicus, UniProt P31652). Briefly: Inhibitory activity against serotonin transporter (SERT) labeled with [3H]-citalopram in rat brain striatal membrane. It counts as cell membranes.
The test system of experiment [3] is Monoamine transporters; serotonin & dopamine. Briefly: Ratio between the IC50 values of SERT and DAT. It counts as protein assay. In a few lines: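 Selectivity ratio: SERT IC50 ([3H]citalopram) divided by DAT IC50 ([3H]WIN 35,428). Both IC50s come from binding in male Sprague–Dawley rat striatal membranes under identical conditions, each by nonlinear curve fitting of at least five concentrations, three independent experiments in triplicate.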

The term IC50 denotes the concentration that inhibits the measured activity by half. A high value points to weaker potency.

Chain of Sodium-dependent dopamine transporter (P23977 whole entry): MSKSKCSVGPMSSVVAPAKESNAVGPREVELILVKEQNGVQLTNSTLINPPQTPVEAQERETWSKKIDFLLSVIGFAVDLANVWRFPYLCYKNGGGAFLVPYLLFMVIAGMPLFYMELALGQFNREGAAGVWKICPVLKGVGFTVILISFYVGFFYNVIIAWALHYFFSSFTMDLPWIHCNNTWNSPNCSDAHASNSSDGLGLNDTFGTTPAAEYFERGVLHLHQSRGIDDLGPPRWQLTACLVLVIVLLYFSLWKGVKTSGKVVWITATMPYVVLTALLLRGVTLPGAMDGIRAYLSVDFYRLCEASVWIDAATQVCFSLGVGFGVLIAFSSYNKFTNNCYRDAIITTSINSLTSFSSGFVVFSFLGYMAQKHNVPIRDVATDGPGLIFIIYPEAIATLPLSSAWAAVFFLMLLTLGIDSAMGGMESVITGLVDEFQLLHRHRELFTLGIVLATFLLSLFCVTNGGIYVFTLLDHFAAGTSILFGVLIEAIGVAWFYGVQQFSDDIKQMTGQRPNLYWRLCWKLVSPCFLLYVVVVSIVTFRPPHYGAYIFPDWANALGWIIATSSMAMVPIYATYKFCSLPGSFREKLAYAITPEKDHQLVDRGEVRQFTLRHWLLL
Chain of Sodium-dependent serotonin transporter (P31652 whole entry): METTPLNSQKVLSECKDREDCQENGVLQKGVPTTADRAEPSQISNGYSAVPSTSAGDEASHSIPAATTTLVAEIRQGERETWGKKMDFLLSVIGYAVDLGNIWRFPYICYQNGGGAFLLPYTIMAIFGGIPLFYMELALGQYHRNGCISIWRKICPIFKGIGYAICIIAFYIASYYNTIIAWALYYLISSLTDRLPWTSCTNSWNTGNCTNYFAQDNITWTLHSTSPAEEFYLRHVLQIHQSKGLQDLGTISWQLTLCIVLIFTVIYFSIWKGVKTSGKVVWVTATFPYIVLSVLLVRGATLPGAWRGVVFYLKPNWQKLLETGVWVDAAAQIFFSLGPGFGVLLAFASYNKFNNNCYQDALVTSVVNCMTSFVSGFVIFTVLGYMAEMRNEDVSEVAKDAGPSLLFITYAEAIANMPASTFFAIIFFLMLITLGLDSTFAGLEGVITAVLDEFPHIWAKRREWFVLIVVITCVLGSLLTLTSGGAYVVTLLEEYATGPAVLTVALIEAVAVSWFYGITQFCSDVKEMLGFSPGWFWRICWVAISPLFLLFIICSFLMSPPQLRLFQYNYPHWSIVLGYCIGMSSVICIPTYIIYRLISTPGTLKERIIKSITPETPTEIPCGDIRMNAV

`C(=Cc1ccccc1)CN1CCC(CCOC(c2ccccc2)c2ccccc2)CC1`: the IC50 came to 10.1 nM in experiment [1] and 232 nM in experiment [2]. In addition, the Ratio in experiment [3] is 22.9.
Take `Fc1ccc(C(OCCC2CCN(CC=Cc3ccccc3)CC2)c2ccc(F)cc2)cc1`: the figures for the IC50 in experiment [1] and in experiment [2] were 41.4 nM and 271 nM, respectively. Moreover, the Ratio in experiment [3] worked out at 6.5.
The matching figures for `Fc1ccc(CCCN2CCC(CCOC(c3ccccc3)c3ccccc3)CC2)cc1`: 6.6 nM, 223 nM and 33.8.
As to `Fc1ccc(C(OCCC2CCN(CCCc3ccccc3)CC2)c2cccs2)cc1` (configuration not stated), the IC50 in experiment [1] stood at 11.7 nM; in experiment [2] it was 85.7 nM. For the same compound, the Ratio in experiment [3] was 7.3.
Turning to `C(=Cc1cccs1)CN1CCC(CCOC(c2ccccc2)c2ccccc2)CC1`, the results for the IC50 in experiment [1] and in experiment [2] were 9.8 nM and 291 nM, respectively. Besides, the Ratio in experiment [3] worked out at 29.6.
In the case of `Fc1ccc(C=CCN2CCC(CCOC(c3ccccc3)c3ccccc3)CC2)cc1`, the IC50 in experiment [1] was 10.8 nM; in experiment [2], 205 nM. For the same compound, in experiment [3], the Ratio was 19.
`c1ccc(C(OCCC2CCN(CCCc3cccnc3)CC2)c2ccccc2)cc1`: the figures for the IC50 in experiment [1] and in experiment [2] were 29.9 nM and 194 nM, respectively. Moreover, the Ratio in experiment [3] came to 6.5.
In the same order, the values of `Fc1ccc(C=CCN2CCC(CCOC(c3ccc(F)cc3)c3ccc(F)cc3)CC2)cc1` are 15.1 nM, 75.8 nM and 5.
In the same order, the values of `c1ccc(CCCN2CCC(CCOC(c3ccccc3)c3cccs3)CC2)cc1` (configuration not stated) are 6 nM, 180 nM and 30.

The record behind these values is ChEMBL document CHEMBL1131564, “Potent and selective ligands for the dopamine transporter (DAT): structure-activity relationship studies of novel 4-[2-(diphenylmethoxy)ethyl]-1-(3-phenylpropyl)piperidine analogues” (J Med Chem, 1998).
